The values below come from paper PMC4631057 (ACS chemical biology, 2015).

Broadly, the IC50 is the concentration needed to halve the response being measured. The low end stands for greater potency, the high end for weaker potency. What is called Kd is the equilibrium constant for the complex coming apart. A low value points to higher affinity.

Data set [1] relates to Bcl-2, Msi1, and XIAP mRNAs. Kind of data set: mRNA stability after actinomycin D in HCT-116. The class given is cell-based, human. The following applies: 20 μM, 5 μg/mL actinomycin D, compared to DMSO control. Summed up: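 HCT-116 cells, cultured in DMEM with 10% FBS at 37 °C and 5% CO2, were exposed to 5 μg/mL actinomycin D together with 20 μM test compound or DMSO. Half-lives of Bcl-2, Msi1 and XIAP mRNAs were determined. Data are representative of two independent experiments.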

A further data set addresses HuR bound Msi1 mRNA (Homo sapiens, UniProt Q15717). Put plainly: RNP IP, HuR-bound Msi1 mRNA in HCT-116 cell lysate. As to conditions: 50 μM, compared to DMSO control. The data set is classed as cell-based. Summed up:
(§1)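 HCT-116 lysate, prepared with a protein G immunoprecipitation kit, incubated 30 min with test compound or DMSO. HuR antibody, or mouse IgG as negative control, was then added for 60 min. Complexes were collected on protein G agarose, RNA isolated, and bound transcripts quantified by qRT-PCR. Mean ± SD of two independent experiments.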

In data set [2] the test system is cleaved PARP, cleaved caspase-3, LC3 conversion. Put plainly: Western blot of apoptosis and autophagy markers in HCT-116. The data set is classed as cell-based, human. The following applies: 75 μM, 48 h. Summed up: (§2)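 HCT-116 cells were grown in DMEM with 10% FBS and 1% antibiotics at 37 °C in humidified 5% CO2. They were treated with test compound or DMSO at the indicated doses for 48 h. Protein levels were then measured by Western blot, with α-tubulin as loading control.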

In a further data set the target is HuR-bound XIAP mRNA (Homo sapiens, UniProt Q15717). Kind of data set: RNP IP, HuR-bound XIAP mRNA in HCT-116 cell lysate. The following applies: at indicated doses, compared to DMSO. The data set is classed as cell-based. Summed up:
as §1

Another data set relates to Wnt signaling pathway. Kind of data set: Wnt responsive 7xTcf promoter/luciferase reporter assay in HCT-116. The data set is classed as cell-based, human. The following applies: 20 μM, 24 h, 20 mM LiCl stimulation, compared to DMSO control. Summed up:
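HCT-116 cells were infected with the 7TFP lentiviral vector to stably express the 7xTcf promoter/luciferase construct. Cells were plated and allowed to attach overnight. They were then stimulated with 20 mM LiCl and treated with 20 μM test compound or DMSO for 24 h. Cells were lysed in reporter lysis buffer and luciferase was assayed. Activity was normalized to total protein. Values are mean ± SD of three independent experiments, compared with DMSO by one-way ANOVA.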
(A reporter such as luciferase makes a cellular process visible.)

Data set [3] deals with protein levels of Bcl-2, Msi1, and XIAP. Put plainly: Western blot of HuR target protein levels in HCT-116. The class given is cell-based, human. The following applies: indicated doses, 48 h. Summed up:
as §2

The subject of a further data set is ARE^Msi1–FITC. Kind of data set: FP titration of Bcl-xL with Msi1-FITC. The data set is classed as binding. As to conditions: highest concentration tested 1000 nM; 2 nM Msi1-FITC.
The target in data set [4] is T1, HuR full-length (human, UniProt Q15717 1-326). Kind of data set: fluorescence polarization. On the technique in general: Fluorescence polarisation rises when a labelled molecule tumbles more slowly, as on binding a larger partner.
Data set [5] has as its target T1, HuR full-length. Kind of data set: fluorescence polarization. The source holds these as a separate data set.
Data set [6] deals with T1, HuR full-length. Put plainly: competition.
The target of data set [7] is T1, HuR full-length. Put plainly: fluorescence polarization. The source holds these as a separate data set.
In a further data set the target is HuR RRM1/2 (UniProt Q15717 20-186). Put plainly: AlphaLISA. A general note: Bead proximity is the source of the signal in Alpha formats.
Chain of HuR RRM1/2 (Q15717 20-186): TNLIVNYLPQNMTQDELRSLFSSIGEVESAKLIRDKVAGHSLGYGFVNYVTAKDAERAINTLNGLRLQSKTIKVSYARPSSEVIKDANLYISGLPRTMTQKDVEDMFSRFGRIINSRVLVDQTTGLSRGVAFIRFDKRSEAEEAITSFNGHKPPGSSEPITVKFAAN

T1 sequence (Q15717 whole entry): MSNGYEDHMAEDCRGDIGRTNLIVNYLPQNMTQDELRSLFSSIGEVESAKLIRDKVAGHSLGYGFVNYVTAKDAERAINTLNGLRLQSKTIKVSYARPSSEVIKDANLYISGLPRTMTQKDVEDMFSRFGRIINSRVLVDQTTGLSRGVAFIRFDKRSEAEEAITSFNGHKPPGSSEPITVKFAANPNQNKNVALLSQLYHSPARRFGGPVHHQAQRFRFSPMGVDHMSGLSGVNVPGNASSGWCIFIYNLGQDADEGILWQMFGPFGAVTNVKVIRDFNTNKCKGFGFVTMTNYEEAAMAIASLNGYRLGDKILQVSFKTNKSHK
Chain of HuR bound Msi1 mRNA (Q15717 2-326 limits assumed): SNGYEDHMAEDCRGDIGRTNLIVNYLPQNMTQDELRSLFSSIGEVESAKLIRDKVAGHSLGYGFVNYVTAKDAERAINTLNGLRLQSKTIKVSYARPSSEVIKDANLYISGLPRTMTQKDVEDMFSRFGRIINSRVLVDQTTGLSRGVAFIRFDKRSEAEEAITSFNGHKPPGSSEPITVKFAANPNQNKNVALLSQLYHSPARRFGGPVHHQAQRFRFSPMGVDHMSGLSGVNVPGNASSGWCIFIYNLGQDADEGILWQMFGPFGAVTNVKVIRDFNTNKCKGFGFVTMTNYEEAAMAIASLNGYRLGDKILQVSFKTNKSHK
Chain of HuR-bound XIAP mRNA (Q15717 2-326 limits assumed): as above

Turning to `CCN(CC)C(=O)CC(c1cc(OC)c(OC)c(OC)c1)c1c(OC)cc(OC)c2c(-c3ccccc3)cc(=O)oc12` (stereo not drawn) [CMLD-1], the “effect on half-lives of Bcl-2, Msi1 and XIAP mRNAs” value in [1] is on record as “shortened the half-lives”. Besides, the “effect on HuR bound Msi1 mRNA (RNP IP)” value at HuR bound Msi1 mRNA is given as “significantly blocked”. In addition, in data set [2], the “LC3-I conversion to LC3-II” value is reported as “detected”, the PARP cleavage result is “obvious PARP cleavage” and the caspase-3 cleavage result is reported as “subtle caspase-3 cleavage”. For the same molecule, at HuR-bound XIAP mRNA, the “effect on HuR-bound XIAP mRNA (RNP IP)” value was “potently inhibited”. The “effect on Wnt signaling (luciferase reporter)” value with Wnt signaling pathway is listed as “significantly impacted”. Further, the “effect on protein levels of Bcl-2, Msi1, and XIAP” value in data set [3] was “decreased”. For the molecule “Bcl-xL: non-RNA binding protein used as specificity control”, the “binding to ARE^Msi1–FITC (in words)” value in the data set on ARE^Msi1–FITC is reported as “no binding”. Consider UAUUUGAUAGUACACU (ssRNA) [APC-FITC], for which the binding signal with HuR full-length [4] was 20 fold lower affinity than Msi1. As to AAAAGAUUUAUUUAUU (ssRNA) [Bcl-2-FITC (AREBcl-2)], the binding result with HuR full-length [5] is “binds”.

In turn, GCUUUUAUUUAUUUUG (ssRNA) [Msi1 RNA unlabeled] gave an IC50 with HuR full-length [6] of 17.9 nM. As for GCUUUUAUUUAUUUUG (ssRNA) [Msi1-FITC (AREMsi1)], the Kd with HuR full-length [7] is ~3 nM.

Turning to UAGUUAUUUUUAUGUC (ssRNA) [XIAP-FITC (AREXIAP)], the binding result with HuR full-length [5] is reported as “binds”.

In the case of GCUUUUAUUUAUUUUG (ssRNA) [Msi1 RNA biotinylated], binding with HuR RRM1/2 was characterised by a dissociation constant (Kd) of 75 nM.
